Results: ChEMBL document CHEMBL1132554, “Inhibition of Trypanosoma cruzi trypanothione reductase by acridines: kinetic studies and structure-activity relationships” (J Med Chem, 1999)

The compounds below were run against T1, Trypanothione reductase (Trypanosoma cruzi, UniProt P28593) (assay: The mixed type inhibitory activity against trypanothione reductase was evaluated from Lineweaver Burk plots). Conditions: not given.
T1 sequence (P28593 whole entry): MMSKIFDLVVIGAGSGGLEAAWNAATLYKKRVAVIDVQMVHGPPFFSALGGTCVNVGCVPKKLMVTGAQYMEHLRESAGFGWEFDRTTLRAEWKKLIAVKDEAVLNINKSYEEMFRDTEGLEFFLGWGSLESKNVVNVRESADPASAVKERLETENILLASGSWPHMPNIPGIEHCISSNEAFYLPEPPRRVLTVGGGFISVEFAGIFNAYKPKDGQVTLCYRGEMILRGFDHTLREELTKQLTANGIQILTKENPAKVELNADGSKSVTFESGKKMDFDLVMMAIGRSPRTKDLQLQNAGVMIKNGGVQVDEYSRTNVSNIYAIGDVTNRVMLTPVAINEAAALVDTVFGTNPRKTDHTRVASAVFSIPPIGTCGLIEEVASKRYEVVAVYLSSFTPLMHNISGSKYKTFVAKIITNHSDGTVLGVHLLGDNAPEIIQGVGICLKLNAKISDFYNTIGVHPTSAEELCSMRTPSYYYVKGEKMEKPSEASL

Going from `CCN(CC)CCCCSc1c2ccc(Cl)cc2nc2ccc(OC)cc12` to `CCN(CC)CCSc1c2ccc(Cl)cc2nc2ccc(OC)cc12`, the Ki falls from 67 µM to 37 µM (1.8-fold).

These compounds were tested against T1, Trypanothione reductase (assay: The mixed type inhibitory activity against trypanothione reductase was evaluated from Lineweaver Burk plots and Cornish-Bowdwn plots.). Conditions: not given.

Compared with `CCN(CC)CCCCSc1c2ccc(Cl)cc2nc2ccc(OC)cc12`, `CCN(CC)CCSc1c2ccc(Cl)cc2nc2ccc(OC)cc12` is 4-fold higher in Ki: 21 µM for the first, 83 µM for the second. The first binds more tightly here.

These compounds were tested against T1, Trypanothione reductase (assay: The competitive inhibitory activity against trypanothione reductase was evaluated from Lineweaver Burk plots). Conditions: read-out: Ki app.
Outline: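 Recombinant T. cruzi TR purified from E. coli SG5, 7–10 mU per assay, at 25 °C in 40 mM Hepes, 1 mM EDTA, pH 7.5 with 100 µM NADPH. TS2 varied without inhibitor and at two inhibitor levels. Each point was measured at least twice. Apparent Ki is the mean of Ki,slope values from Lineweaver–Burk plots at each [I].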

`Nc1c2ccccc2nc2cc(Cl)ccc12` and `Nc1c2ccccc2nc2ccccc12` [AMINACRINE] are within 1.5-fold of each other in Ki: 43 µM for the first, 38 µM for the second.

First: CCN(CC)CCCCC(C)Nc1c2ccc(Cl)cc2nc2ccc(OC)cc12 (centres undefined)
Second: CCN(CC)CCCC(C)Nc1c2ccc(Cl)cc2nc2ccc(OC)cc12 (centres undefined) [QUINACRINE]
The Ki of the first is 3.5-fold lower: 5.5 µM for the first, 19 µM for the second.

`CCN(CC)CCCCC(C)Nc1c2ccccc2nc2cc(Cl)ccc12` (centres undefined) and `CCN(CC)CCCC(C)Nc1c2ccccc2nc2cc(Cl)ccc12` (centres undefined) are within 1.5-fold of each other in Ki: 11 µM for the first, 10 µM for the second.

First: CCN(CC)CCCC(C)Nc1c2ccccc2nc2ccc(OC)cc12 (centres undefined)
Second: COc1ccc2nc3cc(Cl)ccc3c(N)c2c1
The Ki of the first is 3.9-fold higher: 27 µM for the first, 7 µM for the second.

First: Nc1c2c(nc3cc(Cl)ccc13)CCCC2
Second: Nc1c2c(nc3ccccc13)CCCC2 [TACRINE]
The Ki of the first is 1.8-fold lower: 80 µM for the first, 140 µM for the second. The first binds more tightly here.
